Calls of active or inactive are those of the source. The rule behind the calls is not given here.
Columns and labels:
MCF7 [1] = assay: Cytotoxicity against human MCF7 cells assessed as cell growth inhibition at 25 uM after 72 hrs by alamar blue assay; format: functional, cell-based
Summary of the method: (§1)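 MCF7 cells were seeded at 5000 per well. After 24 h they were exposed to 25 µM compound. Viability was read with AlamarBlue after a 4 h reagent incubation at 24, 48 and 72 h of treatment.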

MCF7 [2] = assay: Cytotoxicity against human MCF7 cells assessed as cell growth inhibition after 72 hrs by alamar blue assay; format: functional, cell-based; conditions: MCF7, 72 h
MDA-MB-231 [3] = assay: Cytotoxicity against human MDA-MB-231 cells assessed as cell growth inhibition at 25 uM after 72 hrs by alamar blue assay; format: functional, cell-based
MDA-MB-231 [4] = assay: Cytotoxicity against human MDA-MB-231 cells assessed as cell growth inhibition after 72 hrs by alamar blue assay; format: functional, cell-based; conditions: MDA-MB-231, 72 h
[5] = target: Vascular endothelial growth factor receptor 1 (Homo sapiens) (UniProt P17948); assay: Inhibition of VEGFR1 in human MCF7 cells assessed as downregulation of protein expression after 48 hrs by Western blot method; format: cell-based
Chain of Vascular endothelial growth factor receptor 1 (Homo sapiens) (P17948 whole entry): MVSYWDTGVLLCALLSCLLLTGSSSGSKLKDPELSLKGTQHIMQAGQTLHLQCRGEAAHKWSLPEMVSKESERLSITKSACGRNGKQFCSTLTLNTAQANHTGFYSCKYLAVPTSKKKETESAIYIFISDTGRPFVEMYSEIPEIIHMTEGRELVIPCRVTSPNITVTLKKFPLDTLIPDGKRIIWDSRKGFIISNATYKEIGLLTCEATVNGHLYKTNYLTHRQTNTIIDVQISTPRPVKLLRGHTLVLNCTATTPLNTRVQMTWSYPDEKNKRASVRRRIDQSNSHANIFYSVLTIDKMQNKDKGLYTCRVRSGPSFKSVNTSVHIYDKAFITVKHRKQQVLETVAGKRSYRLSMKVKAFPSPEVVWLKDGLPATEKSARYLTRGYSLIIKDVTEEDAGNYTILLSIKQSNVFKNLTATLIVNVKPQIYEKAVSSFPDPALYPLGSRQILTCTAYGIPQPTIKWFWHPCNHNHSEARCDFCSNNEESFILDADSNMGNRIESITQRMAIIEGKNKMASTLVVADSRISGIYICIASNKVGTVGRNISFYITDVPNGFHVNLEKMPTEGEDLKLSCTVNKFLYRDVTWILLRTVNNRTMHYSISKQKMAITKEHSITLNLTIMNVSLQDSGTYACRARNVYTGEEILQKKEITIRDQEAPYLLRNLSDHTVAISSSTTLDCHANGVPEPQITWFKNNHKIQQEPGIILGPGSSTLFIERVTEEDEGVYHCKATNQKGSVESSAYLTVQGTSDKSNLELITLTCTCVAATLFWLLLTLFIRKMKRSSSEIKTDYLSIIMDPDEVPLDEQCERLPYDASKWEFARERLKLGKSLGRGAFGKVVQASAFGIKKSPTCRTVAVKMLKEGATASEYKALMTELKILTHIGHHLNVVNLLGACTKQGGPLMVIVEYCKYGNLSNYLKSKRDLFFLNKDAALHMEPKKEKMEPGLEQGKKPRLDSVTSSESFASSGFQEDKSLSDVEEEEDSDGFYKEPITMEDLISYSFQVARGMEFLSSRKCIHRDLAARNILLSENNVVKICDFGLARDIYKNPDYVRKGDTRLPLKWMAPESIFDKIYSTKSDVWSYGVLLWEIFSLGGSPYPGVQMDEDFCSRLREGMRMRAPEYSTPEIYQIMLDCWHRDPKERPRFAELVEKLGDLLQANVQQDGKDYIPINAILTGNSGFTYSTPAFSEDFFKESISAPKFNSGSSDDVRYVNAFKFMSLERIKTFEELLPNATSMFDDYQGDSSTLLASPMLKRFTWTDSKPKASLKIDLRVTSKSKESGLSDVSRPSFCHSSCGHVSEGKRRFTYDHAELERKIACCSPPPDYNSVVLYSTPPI
Summary of the method: (§2)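 MCF7 cells were seeded at 300,000 per 6 cm dish in RPMI + 10% FBS and grown 24 h. They were then treated in RPMI + 2% FBS for 48 h, harvested and immunoblotted at 40 µg protein per lane. Blots were probed with primary antibodies against VEGFR1 and β-actin.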

[6] = target: Vascular endothelial growth factor receptor 1 (Homo sapiens) (UniProt P17948); assay: Inhibition of VEGFR1 in human MCF7 cells assessed as downregulation of protein expression at 0.5 uM after 48 hrs by Western blot method relative to beta-actin; format: cell-based; summary of the method: as §2
[7] = target: Vascular endothelial growth factor receptor 1 (Homo sapiens) (UniProt P17948); assay: Inhibition of VEGFR1 in human MCF7 cells assessed as downregulation of protein expression at 2 uM after 48 hrs by Western blot method relative to beta-actin; format: cell-based; summary of the method: as §2
MCF7 [8] = assay: Effect on beta-actin protein expression in human MCF7 cells at 0.5 to 2 uM after 48 hrs by Western blot method; format: ADME, cell-based; conditions: mcf7, 48 h; summary of the method: as §2
Ishikawa = assay: Cytotoxicity against human Ishikawa cells assessed as cell growth inhibition after 72 hrs by alamar blue assay; format: functional, cell-based
BT-474 = assay: Cytotoxicity against human BT474 cells assessed as cell growth inhibition after 72 hrs by alamar blue assay; format: functional, cell-based; conditions: BT-474, 72 h
[9] = target: Vascular endothelial growth factor receptor 1 (Homo sapiens) (UniProt P17948); assay: Inhibition of VEGFR1 in human MCF7 cells assessed as downregulation of protein expression at 1 uM after 48 hrs by Western blot method relative to beta-actin; format: cell-based; summary of the method: as §2
MCF7 [10] = assay: Cytotoxicity against human MCF7 cells assessed as cell growth inhibition at 25 uM by alamar blue assay; format: functional, cell-based; conditions: TDE = time-dependent effect; summary of the method: as §1
MCF7 [11] = assay: Effect on beta-actin protein expression in human MCF7 cells at 5 to 15 uM after 48 hrs by Western blot method; format: ADME, cell-based; conditions: mcf7, 48 h; summary of the method: as §2
[12] = target: Vascular endothelial growth factor receptor 1 (Homo sapiens) (UniProt P17948); assay: Inhibition of VEGFR1 in human MCF7 cells assessed as downregulation of protein expression at 5 uM after 48 hrs by Western blot method relative to beta-actin; format: cell-based; summary of the method: as §2
[13] = target: Vascular endothelial growth factor receptor 1 (Homo sapiens) (UniProt P17948); assay: Inhibition of VEGFR1 in human MCF7 cells assessed as downregulation of protein expression at 10 uM after 48 hrs by Western blot method relative to beta-actin; format: cell-based; summary of the method: as §2
[14] = target: Vascular endothelial growth factor receptor 1 (Homo sapiens) (UniProt P17948); assay: Inhibition of VEGFR1 in human MCF7 cells assessed as downregulation of protein expression at 15 uM after 48 hrs by Western blot method relative to beta-actin; format: cell-based; summary of the method: as §2

Row | Compound | growth inhibition (GI) (MCF7 [1]) | IC50 (MCF7 [2]) [µM] | growth inhibition (GI) (MDA-MB-231 [3]) | IC50 (MDA-MB-231 [4]) [µM] | other results
1 | Clc1ccccc1-c1ccccc1-c1ccn2ncnc2n1 | inactive | > 100 | inactive | > 100 | –
2 | CS(=O)(=O)c1cccc(-c2ccc(-n3cc(-c4ccccc4)nn3)cc2)c1 | – | < 50 | – | – | –
3 | Fc1ccc(Cl)cc1-c1ccc(-n2cc(-c3ccccc3)nn2)cc1 | – | < 50 | – | – | –
4 | N#Cc1cncc(-c2ccn3ncnc3n2)c1 | inactive | – | inactive | > 100 | –
5 | Fc1ccc(Cl)cc1-c1ccn2ncnc2n1 | inactive | – | inactive | > 100 | –
6 | Clc1ccccc1-c1ccc(-n2cc(-c3ccccc3)nn2)cc1 | – | < 50 | – | – | –
7 | c1ccc(-c2ccn3ncnc3n2)cc1 | – | 3.91 | inactive | > 100 | –
8 | Clc1ccccc1-c1ccn2ncnc2n1 | inactive | > 100 | inactive | > 100 | –
9 | COc1ccc(F)cc1-c1ccc(-n2cc(-c3ccccc3)nn2)cc1 | – | < 50 | – | – | –
10 | c1ccc(-c2ccc(-n3cc(-c4ccccc4)nn3)cc2)cc1 | – | < 50 | – | – | –
11 | CCOc1cc(F)ccc1-c1ccc(-n2cc(-c3ccccc3)nn2)cc1 | – | 1.69 | – | 4.81 | inhibition [5]: Dose-dependent effect; fold change (FC) [6]: 0.8; fold change (FC) [7]: 0.54; Activity (MCF7 [8]): Non-Toxic; IC50 (Ishikawa): 1.97 µM; IC50 (BT-474): 4.08 µM; fold change (FC) [9]: 0.29; growth inhibition (GI) (MCF7 [10]): Tde
12 | CCOc1cc(F)ccc1-c1ccn2ncnc2n1 | inactive | 93.8 | inactive | 50.3 | –
13 | c1ccc(-c2cn(-c3ccc(-c4cc5ccccc5s4)cc3)nn2)cc1 | – | 14.4 | – | – | inhibition [5]: Dose-dependent effect; Activity (MCF7 [11]): Non-Toxic; fold change (FC) [12]: 0.8; IC50 (BT-474): < 50 µM; fold change (FC) [13]: 0.7; fold change (FC) [14]: 0.63
14 | COc1ccc(F)cc1-c1ccn2ncnc2n1 | inactive | > 100 | inactive | > 100 | –
15 | Fc1ccc(-c2ccn3ncnc3n2)cn1 | inactive | > 100 | inactive | > 100 | –
16 | N#Cc1cncc(-c2ccc(-n3cc(-c4ccccc4)nn3)cc2)c1 | – | < 50 | – | – | –
17 | Cc1ccccc1-c1ccc(-n2cc(-c3ccccc3)nn2)cc1 | – | < 50 | – | – | –
